Screening results deposited in PubChem by Johns Hopkins Ion Channel Center.
KCNQ1 inh: inhibitors of human KCNQ1 potassium channel; P51787; CHO-K1 KCNQ1, FluxOR thallium flux fluorescence; hits give high values; B-score at 10 µM; actives 1.3% (n = 310,000); AID 2642;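 active = compounds whose thallium flux B-score, printed positive for inhibition, exceeds three library SD while starting fluorescence stays within three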;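 also: channel opened by potassium depolarization with thallium stimulus after 20 min compound exposure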
KCNQ1 act: potentiators or activators of human KCNQ1 potassium channel; P51787; CHO-K1 KCNQ1, thallium flux FluxOR fluorescence; hits give high values; B-score at 10 µM; actives 0.35% (n = 310,000);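 active = fluorescence ratio B-score, a plate-corrected score, at least three library SD, with initial intensity B-score within 5 SD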
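System: Stable KCNQ1 CHO-K1 line | Incubation: 90 min dye loading and 20 min compound exposure, both at room temperature | Measure: Ratio B score | Medium: Assay buffer for compound exposure, DMSO matched across wells | Compound dosing: Single-concentration screen | Probe or stimulus: K+/Tl+ depolarizing stimulus | Measured by: Kinetic FluxOR fluorescence, 10 s baseline plus 110 s post-stimulus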
KCNK9 inh: inhibitors of human KCNK9 two-pore domain potassium channel | actives 1.2% (n = 310,000) | HEK293 KCNK9, FluxOR thallium flux fluorescence; hits give low values | B-score at 10 µM | AID 488922 | Q9NPC2;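 active = ratio B-score over 3 SD below the library mean, with starting fluorescence within 5 SD of its mean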;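 also: negative B-score means less thallium flux so channel inhibition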
hERG rescue: hERG (human) protection from proarrhythmic block | actives 0.51% (n = 310,000) | Q12809 | activation (rescue from dofetilide block), less the hit threshold, % at 10 µM | CHO-hERG, FluxOR thallium flux, dofetilide IC70 present;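 active = activation above the mean of controls blocked by dofetilide plus 5 SD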;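 also: thallium influx through hERG after potassium depolarization seen as dye fluorescence rise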
KCNK3 inh: human KCNK3 channel inhibition, primary screen. CHO-KCNK3 thallium flux, FluxOR fluorescence; hits give low values. O14649. actives 0.84% (n = 340,000). B-score at 10 µM;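 active = B-score under library mean minus 4 SD, starting fluorescence ratio at most library mean plus 5 SD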;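 also: more negative B-score means stronger inhibition of thallium flux through KCNK3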
KCNK9 inh conf: human KCNK9 inhibitor confirmation; shares compounds with KCNK9 inh; HEK293 KCNK9 cells, FluxOR thallium flux fluorescence; inhibition, % at 10 µM; actives 43% (n = 4,900); AID 492992;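 active = thallium signal inhibited by more than 5 SD of the compound-free buffer control wells, on both duplicate plates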
Kir2-1 spec: tests whether KCNK9 modulators also affect mouse Kir2.1 | shares compounds with KCNK9 inh | Kir2.1 cells, FluxOR thallium flux fluorescence | inhibition, % at 10 µM | actives 4% (n = 4,900);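 active = thallium signal drop more than 5 SD beyond the mean of the no-compound control wells, seen in both duplicate plates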;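 also: signal is fluorescence rise after thallium addition divided by baseline fluorescence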
Target sequence (P35561 whole entry, looked up): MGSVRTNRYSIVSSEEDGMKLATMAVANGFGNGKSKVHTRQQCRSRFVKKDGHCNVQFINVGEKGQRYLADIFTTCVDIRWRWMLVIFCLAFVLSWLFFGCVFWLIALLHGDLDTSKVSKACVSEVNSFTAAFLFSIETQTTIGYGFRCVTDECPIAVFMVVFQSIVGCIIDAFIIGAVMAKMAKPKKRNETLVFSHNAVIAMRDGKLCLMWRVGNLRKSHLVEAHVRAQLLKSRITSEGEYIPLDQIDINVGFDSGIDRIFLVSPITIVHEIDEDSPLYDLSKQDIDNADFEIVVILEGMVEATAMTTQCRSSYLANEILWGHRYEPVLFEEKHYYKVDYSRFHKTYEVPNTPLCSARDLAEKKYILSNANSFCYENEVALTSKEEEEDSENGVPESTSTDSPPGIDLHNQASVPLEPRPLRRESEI
HEK293 Tl ctr: second counter-screen for KCNK9 modulators: effect in non-induced cells | shares compounds with KCNK9 inh | non-induced KCNK9-HEK293, FluxOR thallium flux | inhibition, % at 10 µM | actives 40% (n = 4,900);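 active = thallium signal drop beyond 5 SD of the untreated control mean, on both duplicate plates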
Hits are given with their value. The list is not random: actives were taken first. Their share in the collection is about 3.1%.

Screening CCn1nc(NS(=O)(=O)c2ccc([N+](=O)[O-])cc2)c2cc3ccccc3nc21 returned KCNQ1 inh inactive, KCNQ1 act inactive, KCNK9 inh inactive, hERG rescue inactive and KCNK3 inh inactive.
For COc1ccccc1CNc1cc(CSc2ccc(Cl)cc2)nc(C)n1 the results were KCNQ1 inh inactive, KCNQ1 act inactive, KCNK9 inh inactive, hERG rescue inactive, KCNK3 inh inactive, KCNK9 inh conf inactive, Kir2-1 spec 46% and HEK293 Tl ctr inactive.
For COc1ccccc1CNC(=O)CCS(=O)(=O)c1ccc2c(c1)CCN2C(C)=O the results were KCNQ1 inh inactive, KCNQ1 act inactive, KCNK9 inh inactive, hERG rescue inactive and KCNK3 inh inactive.
For CCOC(=O)C(C#N)(Cc1cc(OC)cc(OC)c1)Cc1cc(OC)cc(OC)c1 the results were KCNQ1 inh inactive, KCNQ1 act inactive, KCNK9 inh -13.9, hERG rescue inactive, KCNK3 inh inactive, KCNK9 inh conf 56.5%, Kir2-1 spec inactive and HEK293 Tl ctr 45.5%.
`O=C(COC(=O)Cn1ccc(=O)[nH]c1=O)Nc1ccc(F)cc1` gave KCNK3 inh inactive.
`Cc1cccc(CSCCNC(=O)CSCc2ccc([N+](=O)[O-])cc2)c1` gave KCNQ1 inh inactive, KCNQ1 act inactive, KCNK9 inh inactive, hERG rescue inactive and KCNK3 inh inactive.
For O=C(C[C@H]1C/C=C\C[C@H](Cc2ccc(F)cc2)C(=O)O[C@@H](c2ccccc2)CNC1=O)NCCO the results were KCNK3 inh inactive.
CCOC(=O)C1(CCOc2ccccc2)CCN(Cc2ccc(O)c(OCC)c2)CC1 was read as KCNQ1 inh inactive, KCNQ1 act inactive, KCNK9 inh inactive, hERG rescue inactive and KCNK3 inh inactive.
CC(C)c1ccc(-n2c(-c3ccccc3)c[n+]3c2CCc2ccccc2-3)cc1 was read as KCNQ1 inh inactive, KCNQ1 act inactive, KCNK9 inh -16, hERG rescue inactive, KCNK3 inh inactive, KCNK9 inh conf 72%, Kir2-1 spec 75% and HEK293 Tl ctr 32%.
Screening Cc1ccc2c(c1)C1CC(C)(O2)N(c2cccc(C(=O)N3CCN(c4ccccn4)CC3)c2)C(=O)N1 (centres undefined) returned KCNQ1 inh inactive, KCNQ1 act inactive, KCNK9 inh inactive, hERG rescue inactive and KCNK3 inh inactive.
`CCOC(=O)c1sc2nc(CC(=O)OC)nc(NCc3ccc(F)cc3)c2c1C` gave KCNQ1 inh inactive, KCNQ1 act inactive, KCNK9 inh inactive, hERG rescue inactive and KCNK3 inh inactive.
Screening O=C(OC(c1ccccc1)c1nccc2ccccc12)c1cccc([N+](=O)[O-])c1 (centres undefined) returned KCNQ1 inh 7, KCNQ1 act inactive, KCNK9 inh -13, hERG rescue inactive, KCNK3 inh inactive, KCNK9 inh conf 40%, Kir2-1 spec inactive and HEK293 Tl ctr 48%.
For C/C(=N\NC(=O)c1ccc(-n2cnnn2)cc1)c1ccc(C)cc1 the results were KCNK3 inh inactive.
For COc1ccccc1CNS(=O)(=O)c1ccc2c(c1)CC(C)N2C(=O)C1CCC1 (centres undefined) the results were KCNQ1 inh inactive, KCNQ1 act inactive, KCNK9 inh inactive, hERG rescue inactive and KCNK3 inh inactive.
O=C(O)CCCN1C(=O)/C(=C/c2cn(-c3ccccc3)nc2-c2cccs2)SC1=S was read as KCNQ1 inh inactive, KCNQ1 act inactive, KCNK9 inh inactive, hERG rescue inactive and KCNK3 inh inactive.
